ChEMBL document CHEMBL4346736, “Anti-proliferative activity and structure-activity relationship of honokiol derivatives” (Bioorg Med Chem, 2019)
pIC50: −log10 of the molar value.

Experiments:
[1] = tested on: K562; experiment: Antiproliferative activity against human K562 cells after 48 hrs by MTT assay; format: functional, cell-based; conditions: K562, 48 h
Outline: (§1)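 Cells from the Institute of Cell Biology, CAS (Shanghai), grown in RPMI-1640 with 10% FBS and 100 U/mL penicillin-streptomycin at 37 °C under 5% CO2. Cells were exposed to compounds for 48 h, and viability was read by MTT (or MTS). IC50, the concentration giving 50% inhibition, was calculated by the Logit method. Data are representative of 3 independent experiments.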

[2] = tested on: A549; experiment: Antiproliferative activity against human A549 cells after 48 hrs by MTT assay; format: functional, cell-based; conditions: A549, 48 h; outline: as §1
[3] = tested on: HepG2; experiment: Antiproliferative activity against human HepG2 cells after 48 hrs by MTT assay; format: functional, cell-based; conditions: HepG2, 48 h; outline: as §1
[4] = tested on: HUVEC; experiment: Antiproliferative activity against human HUVEC cells after 48 hrs by MTT assay; format: cell-based; outline: as §1
[5] = Selectivity index, ratio of IC50 for HUVEC to IC50 for human K562 cells; format: toxicity; conditions: HUVEC versus K562 cells, read-out: Ratio IC50
Outline: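 K562 tumor cells and HUVEC grown in RPMI-1640 with 10% FBS and penicillin-streptomycin at 37 °C under 5% CO2. Viability was read by MTT or MTS assay, with tumor cells exposed to compounds for 48 h. IC50 values came from the Logit method across 3 independent experiments. The index is HUVEC IC50 divided by K562 IC50.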

[6] = Partition coefficient, log P of the compound; format: physicochemical; conditions: octanol/water
[7] = tested on: HepG2; experiment: Antiproliferative activity against human HepG2 cells; format: functional, cell-based; outline: as §1
[8] = tested on: K562; experiment: Antiproliferative activity against human K562 cells; format: functional, cell-based; outline: as §1
[9] = tested on: HepG2; experiment: Antiproliferative activity against human HepG2 cells after 72 hrs by MTT assay; format: functional, cell-based; conditions: HepG2, 72 h
[10] = tested on: HCT-116; experiment: Antiproliferative activity against human HCT116 cells after 72 hrs by MTT assay; format: functional, cell-based; conditions: HCT-116, 72 h
[11] = tested on: NCI-H1975; experiment: Antiproliferative activity against human NCI-H1975 cells after 72 hrs by MTT assay; format: functional, cell-based; conditions: NCI-H1975, 72 h
[12] = tested on: A549; experiment: Antiproliferative activity against human A549 cells by MTT assay; format: functional, cell-based; outline: as §1
[13] = tested on: K562; experiment: Antiproliferative activity against human K562 cells by MTT assay; format: functional, cell-based; outline: as §1
[14] = Antiproliferative activity against human SPCA1 cells by MTT assay; format: functional, cell-based

Compound	pIC50 [1]	pIC50 [2]	pIC50 [3]	logP [6]	further results
C=CCc1cc2c(c(-c3cc(CC=C)c4c(c3)NC(=O)CO4)c1)OCC(=O)N2	5.15	4.43	4.56	3.29	pIC50 [4]: 4.09; selectivity ratio [5]: 11.6
CCCc1cc(C)c(O)c(-c2cc(C)c(O)c(CCC)c2)c1	4.58	4.53	4.46	6.51	
C=CCc1cc(N=O)c(O)c(-c2cc(CC=C)c(O)c(N=O)c2)c1	< 3.89	< 3.89	< 3.89	4.45	
C=CCc1cc(-c2ccc3c(c2)OCCO3)ccc1OC				4.05	
C=CCc1cc(/C=N\c2ccc(N)cc2)c(O)c(-c2ccc(O)c(CC=C)c2)c1				5.54	
C=CCc1cc(CN2CCC(N)CC2)c(O)c(-c2cc(CC=C)c(O)c(CN3CCC(N)CC3)c2)c1				2.79	pIC50 [7]: 4.77; pIC50 [8]: 5.04
C=CCc1ccc(O)c(-c2cc(CC=C)c3oncc3c2)c1				4.78	
C=CCc1cc(CN2CCN(C)CC2)c(O)c(-c2cc(CC=C)c(O)c(CN3CCN(C)CC3)c2)c1				4.04	pIC50 [7]: < 4.40; pIC50 [8]: < 4.40
C=CCc1cc(/C=N\c2ccccc2)c(O)c(-c2ccc(O)c(CC=C)c2)c1				6.47	
C=CCc1ccc(O)c(-c2ccc(O)c(/C=C\C)c2)c1				5.1	pIC50 [9]: 4.50; pIC50 [10]: 4.70; pIC50 [11]: 4.40
C=CCc1ccc(O)c(-c2ccc3c(c2)CC(C)O3)c1 (centres undefined)	3.90	3.94	3.90	4.65	
C=CCc1cc(/C=N/O)c(O)c(-c2ccc(O)c(CC=C)c2)c1				5.35	
C=CCc1cc(N)c(O)c(-c2cc(N)c(O)c(CC=C)c2)c1	< 3.89	< 3.89	< 3.89	3.62	
C=CCc1cc(CN(C)C)c(O)c(-c2cc(CC=C)c(O)c(CN(C)C)c2)c1	4.50	4.22	4.32	4.26	
OCC(O)Cc1ccc(O)c(-c2ccc(O)c(CC(O)CO)c2)c1 (centres undefined)	< 3.89	< 3.89	< 3.89	1.16	
C=CCc1cc(NC(=O)C=C)c(O)c(-c2cc(CC=C)c(O)c(NC(=O)C=C)c2)c1	5.30	4.78	4.72	4.3	pIC50 [4]: 4.24; selectivity ratio [5]: 11.5
C=CCc1ccc(O)c(-c2ccc(O)c(CC(CO)OC)c2)c1 (centres undefined)				3.7	pIC50 [9]: < 4.40; pIC50 [10]: < 4.40; pIC50 [11]: < 4.40
C=CCc1cc(NC(C)=O)c(O)c(-c2cc(CC=C)c(O)c(NC(C)=O)c2)c1	< 3.89	< 3.89	< 3.89	3.09	
CCCc1ccc(O)c(-c2ccc3c(c2)CC(C)O3)c1 (centres undefined)	4.14	4.02	3.92	5.13	
C=CCc1cc(-c2ccc3c(c2)OCCO3)ccc1O				3.98	

Compound	pIC50 [1]	pIC50 [2]	pIC50 [3]	logP [6]	further results
C=CCc1cc(-c2ccc3c(c2)OCO3)ccc1O				4.36	
C=CCc1cc(/C=N/O)c(O)c(-c2cc(/C=N/O)c(O)c(CC=C)c2)c1				5.49	
C=CCc1ccc(O)c(-c2cc(CC=C)c(O)c(C(C)(C)C)c2)c1	4.49	4.59	4.51	6.43	
C=CCc1cc(-c2cc(CC=C)c(O)c([N+](=O)[O-])c2)c(O)c([N+](=O)[O-])c1	< 3.89	< 3.89	< 3.89	4.57	
C=CCc1cc(/C=N/Nc2ccccc2)c(O)c(-c2ccc(O)c(CC=C)c2)c1				7.76	
C=CCc1ccc(O)c(-c2cc(/C=N/O)c(O)c(CC=C)c2)c1				5.14	
C=CCc1ccc(O)c(-c2cc(/C=C3\SC(=O)NC3=O)c(O)c(CC=C)c2)c1				4.27	
C=CCc1ccc(O)c(-c2cc(/C=C(\C#N)C(=O)OCC)c(O)c(CC=C)c2)c1				5.23	
C=CCc1cc(/C=C2\SC(=O)NC2=O)c(O)c(-c2cc(/C=C3\SC(=O)NC3=O)c(O)c(CC=C)c2)c1				3.74	
C=CCc1cc(/C=C(\C#N)C(=O)OCC)c(O)c(-c2ccc(O)c(CC=C)c2)c1				5.44	
C=CCc1cc(C=O)c(O)c(-c2cc(C=O)c(O)c(CC=C)c2)c1				4.23	pIC50 [12]: < 4.11; pIC50 [13]: 4.49; pIC50 [14]: 4.50
C=CCc1cc(C=O)c(O)c(-c2ccc(O)c(CC=C)c2)c1				4.72	pIC50 [12]: < 4.07; pIC50 [13]: 4.26
C=CCc1cc(/C=N/CCN)c(O)c(-c2ccc(O)c(CC=C)c2)c1				3.57	
C=CCc1cc(/C=C2\SC(=O)NC2=O)c(O)c(-c2ccc(O)c(CC=C)c2)c1				4.48	
C=CCc1ccc(OC)c(-c2ccc(OC)c(CC=C)c2)c1				5.35	
C=CCc1ccc(OC)c(-c2ccc(O)c(CC=C)c2)c1				5.28	
C=CCc1ccc(Oc2cc(CC=C)ccc2O)cc1 [ISOMAGNOLOL]				4.82	
C=CCc1ccc(O)c(-c2cc(CC=C)ccc2O)c1 [MAGNOLOL]				4.8	
C=CCc1ccc(O)c(-c2ccc(OC)c(CC=C)c2)c1 [METHYLHONOKIOL]				5.07	
